The values below come from ChEMBL document CHEMBL4000155, “Synthesis and Antileukemic Activities of Piperlongumine and HDAC Inhibitor Hybrids against Acute Myeloid Leukemia Cells” (J Med Chem, 2016).

Assay [1] relates to U-937. The assay is described as follows: Induction of apoptosis in p53 null human U937 cells at 2 uM after 24 hrs in presence of SAHA by annexin V-FITC/PI staining based flow cytometry. Format: functional. The method, boiled down: (§1)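 Human U937 AML cells (p53 null) in RPMI 1640 with 10% FBS, 2 mM L-glutamine, penicillin/streptomycin, 37 °C, 5% CO2. Exposed 24 h to compound alone or with SAHA; vehicle DMSO < 0.1% v/v. Annexin V-FITC/PI staining and flow cytometry, reported as % Annexin V+ cells. Three independent experiments in triplicate; one representative shown. EC50 taken as concentration giving 50% Annexin V+ cells versus vehicle.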
On the technique in general: Flow cytometry measures light scatter and fluorescence of single cells or particles in a stream.

A short description of assay [2]: Antiproliferative activity against human CMS cells after 72 hrs in presence of SAHA by MTT assay. Format: functional, cell-based. Put shortly: (§2)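 AML cell lines grown in RPMI 1640 with 10% FBS (20% for MOLM-13), 2 mM L-glutamine and penicillin/streptomycin at 37 °C, 5% CO2. Ara-C-resistant HL-60 and CMK sublines came from stepwise cytarabine selection and were kept in 600 nM or 300 nM cytarabine respectively. Cells were treated 72 h. MTT 0.05 mg/mL, 3 h at 37 °C, DMSO solubilization, absorbance at 570 nm. IC50 given ± SEM.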
In general terms: Tetrazolium assays rely on reduction of a dye to a coloured formazan, in cell work by metabolically active cells.

In assay [3] the test system is HL-60. The assay is described as follows: Antiproliferative activity against Ara-C resistant human HL60 cells after 72 hrs in presence of SAHA by MTT assay. Format: functional, cell-based. The conditions noted are these: HL-60, 72 h. Put shortly:
as §2

Assay [4] deals with U-937. The assay is described as follows: Induction of apoptosis in p53 null human U937 cells at 2 uM preincubated with NAC for 3 hrs followed by compound addition measured after 24 hrs in presence of SAHA by annexin V-FITC/PI staining based flow cytometry. Format: functional, cell-based. The method, boiled down: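 U937 cells preincubated 3 h with 3 mM NAC or vehicle and washed with PBS to remove excess NAC. Then drug alone or with SAHA for 24 h. Apoptosis scored as % Annexin V+ by Annexin V-FITC/PI flow cytometry; vehicle DMSO < 0.1% v/v.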

Assay [5] concerns MOLM-13. The assay is described as follows: Induction of cell death in human MOLM13 cells harboring wild type p53/FLT3-ITD mutant after 24 hrs by annexin V-FITC/PI staining based flow cytometry. Format: functional. Put shortly: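 MOLM-13 (p53 wt, FLT3-ITD) kept in RPMI 1640 with 20% FBS, 2 mM L-glutamine, penicillin/streptomycin, 37 °C, 5% CO2. Treated 24 h; vehicle DMSO < 0.1% v/v. Annexin V-FITC/PI flow cytometry, % Annexin V+ cells. Three independent experiments in triplicate; one representative shown. EC50 is the concentration giving 50% Annexin V+ cells relative to vehicle.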

The test system of assay [6] is U-937. The assay is described as follows: Induction of apoptosis in p53 null human U937 cells at 2 uM after 24 hrs by annexin V-FITC/PI staining based flow cytometry. Format: functional. The method, boiled down: as §1
The test system of assay [7] is U-937. The assay is described as follows: Induction of DNA damage in p53 null human U937 cells assessed as decrease in Rad51 expression level by measuring ratio of Rad51 to beta-actin level at 2 uM after 24 hrs by Western blot analysis relative to control. Format: functional. Put shortly:
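U937 cells treated 24 h, alone or PL+SAHA. Whole-cell lysates (protease/phosphatase inhibitors) immunoblotted for γH2AX, CHK1, RAD51, Bim and XIAP. Band densitometry normalised to β-actin, then expressed as fold change relative to the untreated control.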
For orientation: A western blot detects proteins with antibodies after separation by electrophoresis.

Molecules are shown by their SMILES. Calls of active or inactive are those of the source. The calls are words filed in the database; no cut-off is given here.

For `COc1cc(/C=C/C(=O)N2CCC=CC2=O)cc(OC)c1OC` [PIPLARTINE], the Activity in assay [1] is reported as 62.5%. For the same compound, the 50% inhibitory concentration (IC50) in assay [2] was 1040 nM; in assay [3], 1130 nM. For the same compound, the outcome in assay [4] was inactive.

In the case of `COc1cc(/C=C/C(=O)N2CCC=CC2=O)cc(OC)c1OCCCCCCC(=O)NO`, the Activity result in assay [5] was “Dose-dependent effect”; in assay [6], 56.9%. In addition, in assay [7], the Ratio amounted to 0.9.

The term IC50 denotes the midpoint of a concentration-inhibition curve.
